# Measured values published in ChEMBL document CHEMBL4312027, “Synthesis, characterization, and biological activity of a triphenylphosphonium-containing imidazolium salt against select bladder cancer cell lines” (Eur J Med Chem, 2020).
# Activity calls are given as the source filed them. No cut-off for these calls is given here.
# Experiments:
# [1] = tested on: RT-112; test: Induction of mitochondrial membrane depolarization in human RT112 cells at 100 uM incubated for 1 hr and measured after 2 hrs recovery time by JC-1 staining based confocal microscopy; assay type: functional, cell-based
# Procedure, shortened: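 RT112 cells plated on glass-bottom dishes and incubated overnight. They were treated for 45 min, then JC-1 (final 10 μg/mL) was added to the medium for a further 15 min. Live cells were imaged by confocal microscopy (ex 485 nm; em 530 and 590 nm) every 15 min for 6 h. Red polarized versus green depolarized mitochondria were scored, with CCCP as positive control.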
# [2] = tested on: RT-112; test: Mito-toxicity in mitochondria isolated from human RT112 cells assessed as increase in cytochrome C release at 100 uM incubated for 1 hr and measured after 1 to 4 hrs incubation in preservative buffer by Western blot analysis; assay type: functional
smiles,measurement,setting,value
N#CC(C#N)=NNc1cccc(Cl)c1,Activity,[1],Active
same,Activity,[2],Active
